Inhibition data for 57 compounds are collected here from PubChem BioAssay AID651560 (Sanford-Burnham Center for Chemical Genomics, 2012).

Molecules are shown by their SMILES. Among all 360,000 compounds or so, about 820 (0.23%) were called active. This excerpt belongs to a sample that is enriched for actives. A number with no mark means an inactive call.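 The calls were made as follows: active = compounds that cut the enzyme signal by at least half of the control window in the single-dose screen; inactive = the rest.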

Chain of Low molecular weight phosphotyrosine protein phosphatase (Homo sapiens) (P24666 whole entry, looked up): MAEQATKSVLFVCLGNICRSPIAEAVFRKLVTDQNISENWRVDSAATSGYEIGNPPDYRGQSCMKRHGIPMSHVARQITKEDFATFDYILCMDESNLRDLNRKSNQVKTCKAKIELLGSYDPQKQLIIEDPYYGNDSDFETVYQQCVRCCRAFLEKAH

This test has as its target Low molecular weight phosphotyrosine protein phosphatase (Homo sapiens) (UniProt P24666). As to the kind of experiment: inhibition of human LMPTP-A enzyme – biochemical, fluorescence intensity, uHTS, primary screen (AID 651560).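 Also: plate controls were DMSO wells with enzyme plus substrate for no effect and substrate without enzyme for full effect.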 The following applies: recombinant LMPTP-A, OMFP fluorogenic substrate, at 20 µM, hits give high values. The method, boiled down: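 Test system: LMPTP-A, protein tyrosine phosphatase of low molecular weight; Input: 0.625 nM enzyme; Incubation: 50 min dark incubation at room temperature; Signal: endpoint fluorescence intensity from OMFP dephosphorylation; Read-out basis: % inhibition versus control wells.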
The term inhibition denotes the drop in the measured response relative to a control, in per cent. Take `NS(=O)(=O)c1ccc(NC(=S)NNC(=O)c2cccs2)cc1`: the inhibition was -0.673%.

In the case of `C=CCn1c(=O)c(C(=O)NCc2ccc3c(c2)OCO3)c(O)c2ccccc21`, the inhibition was 2.01%.

In the case of `CCC(C)c1ccccc1NC(=O)CN(C)CC(=O)Nc1ccccc1SC` (configuration not stated), the inhibition was -7.1%.

Consider `O=C(Nc1ccc(C2CC2(Cl)Cl)cc1)c1cccc([N+](=O)[O-])c1` (configuration not stated), for which the inhibition was 2.23%.

Take `O=C(CSc1ccc([N+](=O)[O-])cn1)Nc1ccc(N2CCOCC2)cc1`: the inhibition is -0.239%.

Consider `COc1cc(NC(=S)N2CCCC(C)C2)c(OC)cc1Cl` (configuration not stated), for which the inhibition is 0.265%.

On to `COc1cc(Cl)c(C)cc1NC(=O)[C@@H]1CCCN1C(=O)c1cccs1`, for which the inhibition is -1.01%.

With `O=C(NNC(=O)c1ccc2ccccc2c1)c1ccc(Cl)cc1`, the inhibition was 49.6% (active).

Turning to `COc1cccc(C(O)c2nc(-c3ccc(C)c(C)c3)cs2)c1` (configuration not stated), the inhibition was 3.13%.

For the compound `NS(=O)(=O)c1ccc(CCNC(=O)COC(=O)COc2cccc(C(F)(F)F)c2)cc1`, the inhibition was -0.314%.

In the case of `O=C(CO/N=C/c1ccccc1O)NNC(=O)c1ccccc1Cl`, the inhibition is -0.137%.

`CCOc1ccc(OCC)c(NC(=O)CSc2nnc(Cn3cnc4ccccc43)n2C)c1`: the inhibition is -0.816%.

`O=C(COc1ccc([N+](=O)[O-])cc1)Nc1cccc(C(=O)Nc2ccccc2C(=O)O)c1`: the inhibition is 0.459%.

As for `C=CCn1c(Oc2ccc(C(=O)OC)cc2)nc2c1c(=O)n(C)c(=O)n2C`, the inhibition was -1.9%.

As to `O=c1ccc2c(-c3ccccc3S(=O)(=O)O)c3ccc(O)c(O)c3oc-2c1O`, the inhibition is 58.1% (active).

Turning to `O=c1c(-c2ccccc2)cnc2n1CCS2`, the inhibition was -1.57%.

In the case of `COc1cc(N2C(=O)c3ccccc3C2=O)c(Cl)cc1C(=O)OCC(=O)N1CCOCC1`, the inhibition is 0.755%.

As to `CC(C)(C)S(=O)(=O)c1ccccc1-c1noc(-c2ccccc2)c1C(N)=O`, the inhibition is -0.802%.

`CCC1CCCCN1C(=O)CSc1nc(C)cc(C)n1` (configuration not stated): the inhibition is -0.356%.

With `COc1ccc(Cc2cc(-c3ccc(F)cc3)n[nH]c2=O)cc1`, the inhibition is 0.445%.

On to `COc1ccc(N(C)S(=O)(=O)c2cccc3nsnc23)cc1`, for which the inhibition was -1.17%.

`COc1cccc(N(C(=O)c2ccn[nH]2)C2(C(=O)Nc3c(C)cccc3C)CCCCC2)c1`: the inhibition is -0.749%.

With `O=C(CN1CCN(C(=O)c2ccco2)CC1)Nc1ccc2c(c1)OCO2`, the inhibition is -0.639%.

Regarding `C[C@@H]1CN([C@@H](C)CO)C(=O)CCCn2nncc2CO[C@@H]1CN(C)S(=O)(=O)c1ccc(-c2ccccc2)cc1`, the inhibition was -1.91%.

On to `CCOCCCNC(=O)C(NC(=O)Cc1c[nH]c2ccccc12)c1ccc(OC)cc1` (configuration not stated), for which the inhibition is -1.16%.

Consider `CCN(c1ccc2c(c1)OCO2)S(=O)(=O)c1cc(Br)cc2c1N(C(=O)C1CC1)CC2`, for which the inhibition was 3.91%.

As for `O=C(COc1ccc(Cl)cc1Cl)NCCCNC(=O)c1cnccn1`, the inhibition is -0.724%.

Regarding `Cc1ccc(S(=O)(=O)N[C@@H](Cc2ccccc2)C(=O)N2CCC(C(=O)N[C@H](C(=O)O)C(C)O)CC2)cc1` (some centres not stated), the inhibition was -1.25%.

As for `COc1cccc(CNC(=O)C(=O)NCCC2CCCCN2S(=O)(=O)c2ccc(C)cc2)c1` (configuration not stated), the inhibition was 0.141%.

In the case of `CCN1/C(=C\c2ccc3ccccc3[n+]2CC)Sc2cc(C)ccc21`, the inhibition was 63.9% (active).

On to `COc1ccc(Cc2nnc(NC(=O)Cc3cccs3)s2)cc1`, for which the inhibition was 76.7% (active).

Consider `CCOC(=O)c1sc2nc(C)nc(SCC(N)=O)c2c1C`, for which the inhibition was -0.32%.

For `O=C(CNC(=O)c1cc2c(s1)CCC2)Nc1ccccc1Br`, the inhibition was 5.93%.

As to `O=C(CCN1C(=O)[C@@H]2Cc3ccccc3CN2C1=O)NCc1ccccc1`, the inhibition was 0.0399%.

As to `CCOP(=O)(OCC)C(Nc1cccc(C)c1)c1ccc(F)cc1` (configuration not stated), the inhibition is 0.494%.

As for `CCN(CC)Cc1nc2sc(C)c(C)c2c(=O)[nH]1`, the inhibition is -1.11%.

`O=C(COC(=O)C1CC2CCCC(C1)C2=O)NC(=O)c1ccccc1` (configuration not stated): the inhibition was -0.507%.

Turning to `NNC(=O)c1cccc(COCC(F)(F)C(F)F)c1`, the inhibition was -2.64%.

Take `Cc1sc2ncnc(SCC(=O)Nc3ccc(CN4CCCC4)cc3)c2c1C`: the inhibition was 23.7%.

On to `Cn1c(=O)[nH]c(=O)c2c1nc(NCCCn1ccnc1)n2Cc1cccc(Br)c1`, for which the inhibition is -1.82%.

Regarding `CC1(C)C2CC=C(/C=N/NC(=O)c3ccc(Cl)cc3)C1C2` (configuration not stated), the inhibition was -2.83%.

With `COc1cc(OC)cc(/C(N)=N/O)c1`, the inhibition is 0.166%.

As for `O=c1cc(CO)oc(C(Nc2cccc([N+](=O)[O-])c2)c2ccccn2)c1O` (configuration not stated), the inhibition was -1.69%.

With `CCCc1nc(-c2cc3cc(C)ccc3[nH]c2=O)no1`, the inhibition is -2.23%.

Consider `COc1ccc2c(c1)c(=Cc1ccc(N(C)C)cc1)c1cc(-c3ccccc3)[n+](C)n12`, for which the inhibition is 96.2% (active).

On to `CCCNS(=O)(=O)c1ccc(CCC(=O)NCc2cccnc2)cc1`, for which the inhibition was -0.651%.

Turning to `CCOc1ccc(N(CC(=O)NC2CCCCCC2)S(=O)(=O)c2c(C)[nH]c(=O)[nH]c2=O)cc1`, the inhibition is -1.41%.

On to `Cn1c(SCC(=O)Nc2ccc(Cl)cc2)nc(O)cc1=O`, for which the inhibition was -0.456%.

As for `CCOCCCNc1nc(-c2ccccc2)nc2ccccc12`, the inhibition was 57.8% (active).

In the case of `CC(=O)Nc1ccc(CNc2nc(NCCN(C)C)nc3cc(-c4ccccc4)sc23)cc1`, the inhibition was 1.9%.

Consider `Brc1cnc2ccccc2c1N1CCCCC1`, for which the inhibition was 4.39%.

Consider `Cn1c(=O)c2c(ncn2CC(=O)N/N=C/c2cn[nH]c2-c2ccc(F)cc2)n(C)c1=O`, for which the inhibition was -0.239%.

On to `CCCc1ccc(-c2c(C)sc(NC(=O)c3ccnn3C)c2C#N)cc1`, for which the inhibition was 1.55%.

In the case of `CCCOc1ccc(C2C(C(=O)c3ccc(C)o3)=C(O)C(=O)N2CCCn2ccnc2)cc1` (configuration not stated), the inhibition was 20.9%.

Take `COc1ccccc1N(CC(=O)NC1CCCC1)C(=O)C1(C)CC(=O)N=C2C=CC(C)=CN21` (configuration not stated): the inhibition is -0.3%.

Regarding `O=C(COc1ccc([N+](=O)[O-])cc1)Nc1ccc(N2CCCC2)cc1`, the inhibition was 59.1% (active).

With `N#Cc1cc([N+](=O)[O-])ccc1Oc1cccc(/C=N/NC(=O)c2ccc(Cl)cc2)c1`, the inhibition was 0.464%.
